From ChEMBL document CHEMBL4368933, “Structure-activity relationship of leucyladenylate sulfamate analogues as leucyl-tRNA synthetase (LRS)-targeting inhibitors of Mammalian target of rapamycin complex 1 (mTORC1)” (Bioorg Med Chem, 2019) come the findings set out here.

Structures are written as SMILES. The source made the active and inactive calls. The rule behind the calls is not given here.

Experiment [1] has as its target Leucine--tRNA ligase, cytoplasmic (Homo sapiens) (UniProt Q9P2J5). Description: Inhibition of Leucyl-tRNA synthetase-mediated mTORC1 signaling activation in human HEK293 cells assessed as reduction in leucine-induced S6K phosphorylation at 200 uM preincubated for 50 mins followed by leucine-stimulation and measured after 10 mins by Western blot analysis. The format is cell-based. The essentials: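 HEK293 cells pretreated with test agent at a fixed 200 µM, alongside rapamycin (100 nM) and leucinol (800 µM) as references. mTORC1 then activated by adding leucine for 10 min. S6K phosphorylation read by Western blot.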
On the technique in general: In western blotting, separated proteins are transferred to a membrane and probed.

For experiment [2], the system named is A549. The experiment can be described thus: Antiproliferative activity against human A549 cells after 72 hrs by SRB assay. In kind it is functional, cell-based. The settings on record: A549, 72 h. In outline:
(§1)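 Colorimetric growth assay with IC50 values derived; etoposide as positive control. Cell lines: A549 (lung cancer), HCT116 (colon cancer), MDA-MB-231 (breast cancer), SK-Hep-1 (liver cancer), SNU638 (stomach cancer), MRC5 (normal lung […]).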

In experiment [3] the test system is HCT-116. The experiment can be described thus: Antiproliferative activity against human HCT116 cells after 72 hrs by SRB assay. The format is functional, cell-based. The following applies: HCT-116, 72 h. The essentials: as §1
A general note: Sulforhodamine B stains cellular protein and so reports cell mass.

Experiment [4] has as its system MDA-MB-231. The experiment can be described thus: Antiproliferative activity against human MDA-MB-231 cells after 72 hrs by SRB assay. In kind it is functional, cell-based. The following applies: MDA-MB-231, 72 h. The essentials:
as §1

In experiment [5] the test system is SK-HEP1. The experiment can be described thus: Antiproliferative activity against human SKHEP1 cells after 72 hrs by SRB assay. In kind it is functional, cell-based. The following applies: SK-HEP1, 72 h. The essentials:
as §1

The subject of experiment [6] is SNU-638. The experiment can be described thus: Antiproliferative activity against human SNU638 cells after 72 hrs by SRB assay. In kind it is functional, cell-based. The settings on record: SNU-638, 72 h. The essentials:
as §1

Experiment [7] deals with MRC5. The experiment can be described thus: Antiproliferative activity against human MRC5 cells after 72 hrs by SRB assay. The format is cell-based. The following applies: MRC5, 72 h. The essentials: as §1
Experiment [8] concerns the target mTORC2 (Homo sapiens) (UniProt P42345+Q6R327+Q9BVC4+Q9BPZ7). The experiment can be described thus: Inhibition of mTORC2 signaling in human HEK293 cells assessed as reduction in leucine-induced AKT phosphorylation at 200 uM preincubated for 50 mins followed by leucine-stimulation and measured after 10 mins by Western blot analysis. The format is cell-based.
Experiment [9] deals with HEK293. Description: Effect on leucine-induced AKT levels in human HEK293 cells at 200 uM preincubated for 50 mins followed by leucine-stimulation and measured after 10 mins by Western blot analysis. The format is functional, cell-based.
For experiment [10], the target named is Leucine--tRNA ligase, cytoplasmic (Homo sapiens) (UniProt Q9P2J5). The experiment can be described thus: Inhibition of Leucyl-tRNA synthetase-mediated mTORC1 signaling activation in human HEK293 cells assessed as reduction in leucine-induced S6K phosphorylation preincubated for 50 mins followed by leucine-stimulation and measured after 10 mins by Western blot analysis. The format is cell-based. The essentials:
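HEK293 cells pretreated at 20, 50, 100 and 200 µM. Leucine then added for 10 min to activate mTORC1. Dose dependence of leucine-induced S6K phosphorylation assessed by Western blot.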

Leucine--tRNA ligase, cytoplasmic (Homo sapiens), sequence (Q9P2J5 whole entry, looked up): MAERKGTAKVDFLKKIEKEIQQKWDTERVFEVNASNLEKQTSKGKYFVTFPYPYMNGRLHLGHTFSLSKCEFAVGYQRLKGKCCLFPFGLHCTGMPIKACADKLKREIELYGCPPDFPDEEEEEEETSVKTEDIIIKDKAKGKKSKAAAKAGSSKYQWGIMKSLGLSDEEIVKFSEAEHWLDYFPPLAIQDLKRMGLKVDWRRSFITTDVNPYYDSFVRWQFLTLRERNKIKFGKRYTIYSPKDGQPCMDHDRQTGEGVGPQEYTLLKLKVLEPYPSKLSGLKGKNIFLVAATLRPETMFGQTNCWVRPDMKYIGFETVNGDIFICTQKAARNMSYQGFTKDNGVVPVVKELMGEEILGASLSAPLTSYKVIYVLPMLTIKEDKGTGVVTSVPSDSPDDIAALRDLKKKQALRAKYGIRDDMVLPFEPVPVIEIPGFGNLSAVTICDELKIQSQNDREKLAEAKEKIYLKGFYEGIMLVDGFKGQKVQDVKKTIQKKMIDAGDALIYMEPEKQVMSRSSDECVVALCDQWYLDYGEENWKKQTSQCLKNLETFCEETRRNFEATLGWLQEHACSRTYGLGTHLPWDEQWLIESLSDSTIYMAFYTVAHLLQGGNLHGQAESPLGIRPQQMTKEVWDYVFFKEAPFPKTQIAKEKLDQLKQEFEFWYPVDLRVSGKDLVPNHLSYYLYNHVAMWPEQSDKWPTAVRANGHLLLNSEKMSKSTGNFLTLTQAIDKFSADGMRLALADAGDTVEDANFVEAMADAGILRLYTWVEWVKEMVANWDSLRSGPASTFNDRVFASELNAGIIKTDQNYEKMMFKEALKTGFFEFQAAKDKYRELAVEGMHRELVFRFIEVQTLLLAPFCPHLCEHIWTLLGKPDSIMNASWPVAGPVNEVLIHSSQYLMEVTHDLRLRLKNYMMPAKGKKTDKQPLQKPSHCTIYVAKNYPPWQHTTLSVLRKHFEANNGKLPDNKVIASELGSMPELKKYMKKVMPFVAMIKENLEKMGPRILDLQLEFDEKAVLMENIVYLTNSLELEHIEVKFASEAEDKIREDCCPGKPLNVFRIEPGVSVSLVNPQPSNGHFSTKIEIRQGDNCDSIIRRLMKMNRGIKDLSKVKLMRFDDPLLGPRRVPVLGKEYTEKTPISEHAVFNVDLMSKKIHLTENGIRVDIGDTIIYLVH

Regarding `CO[C@H](C(=O)NS(=O)(=O)OC[C@H]1O[C@@H](n2cnc3c(N)nc(Cl)nc32)[C@H](O)[C@@H]1O)[C@H](OC)C(C)C`, the inhibition result in [1] was “Active”. Moreover, the IC50 in experiment [2], in experiment [3], in experiment [4], in experiment [5], in [6] and in [7] was above 20 µM throughout.
Regarding `CC(C)[C@@H](O)[C@H](O)C(=O)NS(=O)(=O)OC[C@H]1O[C@@H](n2cnc3c(N)nc(I)nc32)[C@H](O)[C@@H]1O`, the inhibition entry in [1] is “Active”. The inhibition result in experiment [8] is “inactive”. In addition, the outcome in experiment [9] was inactive.
`CC(C)C[C@H](O)C(=O)NS(=O)(=O)OC[C@H]1O[C@@H](n2cnc3c(N)ncnc32)C[C@@H]1O`: the inhibition entry in experiment [1] was “inactive”. In experiment [8], the inhibition result is “Active”.
Regarding `CC(C)C[C@H](Cl)C(=O)NS(=O)(=O)OC[C@H]1O[C@@H](n2cnc3c(N)nc(Cl)nc32)[C@H](O)[C@@H]1O`, the inhibition result in [1] was “Active”. In addition, the IC50 – broadly, the midpoint of a concentration-inhibition curve – is 6.27 µM in experiment [2]; 7.51 µM in experiment [3]; 7.75 µM in [4]; 5.87 µM in experiment [5]; 5.5 µM in experiment [6]; above 20 µM in [7].
For the molecule `CNc1ncnc2c1ncn2[C@@H]1O[C@H](COS(=O)(=O)NC(=O)[C@H](CC(C)C)OC)[C@@H](O)[C@H]1O`, the inhibition entry in [1] was “inactive”. Further, the inhibition entry in experiment [8] is “Active”.
For the molecule `CC(C)[C@@H](O)[C@H](O)C(=O)NS(=O)(=O)OC[C@H]1O[C@@H](n2cnc3c(N)ncnc32)C[C@@H]1O`, in experiment [10], the inhibition result is “Dose-dependent effect”. In experiment [1], the inhibition result is “Active”. Moreover, in experiment [8], the inhibition entry was “inactive”. Moreover, in [9], the result was inactive. For the same molecule, the IC50 is 5.04 µM in experiment [2]; 6.52 µM in experiment [3]; 6.27 µM in experiment [4]; 5.74 µM in experiment [5]; 4.72 µM in experiment [6]; above 20 µM in experiment [7].
With `CC(C)C[C@H](O)C(=O)NS(=O)(=O)OC[C@H]1O[C@@H](n2cnc3c(=O)[nH]cnc32)[C@H](O)[C@@H]1O`, the inhibition entry in [1] was “Active”. Moreover, the IC50 in experiment [2], in [3], in [4], in experiment [5], in [6] and in experiment [7] was above 20 µM each time.
Regarding `Nc1ncnc2c1ncn2[C@@H]1O[C@H](COS(=O)(=O)NC(=O)[C@@H](O)[C@H](O)C2CC2)[C@@H](O)[C@@H]1O`, in experiment [1], the inhibition result is “Active”. Besides, the IC50 is 6.93 µM in experiment [2]; 9.14 µM in experiment [3]; 17.8 µM in experiment [4]; 7.26 µM in [5]; 5.7 µM in [6]; above 20 µM in experiment [7].
As to `CC(C)[C@H](O)[C@@H](O)C(=O)NS(=O)(=O)OC[C@H]1O[C@@H](n2cnc3c(N)ncnc32)[C@H](O)[C@@H]1O`, the inhibition result in experiment [1] and in experiment [8] was “inactive” throughout. Also, in experiment [9], the outcome was inactive.
Regarding `Nc1nc(I)nc2c1ncn2[C@@H]1O[C@H](COS(=O)(=O)NC(=O)[C@@H](O)[C@H](O)C2CC2)[C@@H](O)[C@H]1O`, the inhibition result in experiment [1] was “Active”. For the same molecule, the IC50 is 4.84 µM in experiment [2]; 7.27 µM in experiment [3]; 16.7 µM in [4]; 5.86 µM in experiment [5]; 4.77 µM in [6]; above 20 µM in [7].
Consider `CC(C)[C@@H](O)[C@H](O)C(=O)NS(=O)(=O)OC[C@H]1O[C@@H](n2cnc3c(N)ncnc32)[C@H](O)[C@@H]1O`, for which the inhibition result in experiment [1] was “Active”. Also, in experiment [8], the inhibition entry is “inactive”. Besides, in experiment [9], the outcome was inactive.
On to `CC(C)[C@@H](O)[C@H](O)C(=O)NS(=O)(=O)OC[C@@H]1C[C@@H](O)[C@H](n2cnc3c(N)ncnc32)O1`, for which the inhibition entry in [1] and in experiment [8] was “inactive” each time. Moreover, in [9], the result was inactive.
As to `CNc1ncnc2c1ncn2[C@@H]1O[C@H](COS(=O)(=O)NC(=O)[C@H](O)[C@@H](O)C(C)C)[C@@H](O)[C@H]1O`, the inhibition result in experiment [1] and in experiment [8] was “inactive” throughout. For the same molecule, the outcome in [9] was inactive.
For the molecule `CC(C)C[C@H](O)C(=O)NS(=O)(=O)OC[C@H]1O[C@@H](n2cnc3c(N)ncnc32)[C@H](O)[C@@H]1O`, the inhibition entry in [10] was “Dose-dependent effect”. The inhibition result in [1] is “Active”. Also, the inhibition result in experiment [8] is “inactive”. In experiment [9], the result was inactive. The IC50 in experiment [2] amounted to 1 µM; in experiment [3] it was 3.47 µM; in experiment [4], 2.61 µM; in experiment [5], 1.76 µM; in experiment [6], 4.5 µM; in experiment [7] it was 16.6 µM.
As to `CO[C@H](C(=O)NS(=O)(=O)OC[C@H]1O[C@@H](n2cnc3c(N)nc(Cl)nc32)[C@H](O)[C@@H]1O)[C@H](O)C(C)C`, in [1], the inhibition entry was “inactive”.
For `CC(C)C[C@H](N)CO`, the inhibition result in experiment [1] is “Active”.
Turning to `CC(C)[C@@H](O)[C@H](O)C(=O)NS(=O)(=O)OC[C@H]1O[C@@H](n2cnc3c(=O)[nH]cnc32)[C@H](O)[C@@H]1O`, in experiment [1], the inhibition entry was “Active”. The IC50 in experiment [2], in [3], in experiment [4], in experiment [5], in experiment [6] and in experiment [7] was above 20 µM in each case.
Turning to `CC(C)C[C@H](O)C(=O)NS(=O)(=O)OC[C@@H]1C[C@@H](O)[C@H](n2cnc3c(N)ncnc32)O1`, the inhibition entry in [1] was “inactive”. In addition, the inhibition result in experiment [8] was “Active”.
As for `CO[C@H](C(=O)NS(=O)(=O)OC[C@H]1O[C@@H](n2cnc3c(N)ncnc32)C[C@@H]1O)[C@H](O)C(C)C`, the inhibition entry in experiment [1] was “inactive”.
Take `COc1cc([C@@H]2c3cc4c(cc3[C@@H](O[C@@H]3O[C@@H]5CO[C@@H](C)O[C@H]5[C@H](O)[C@H]3O)[C@H]3COC(=O)[C@H]23)OCO4)cc(OC)c1O` [ETOPOSIDE]: the IC50 in experiment [2] was found to be 0.47 µM; in [3] it was 1.22 µM; in experiment [4], 3.38 µM; in experiment [5], 0.41 µM; in experiment [6] it was 0.34 µM; in experiment [7] it was 12.7 µM.
With `Nc1ncnc2c1ncn2[C@@H]1O[C@H](COS(=O)(=O)NC(=O)[C@@H](O)[C@H](O)C2CC2)[C@@H](O)[C@H]1O`, in [1], the inhibition result was “inactive”.
For `CO[C@H](C(=O)NS(=O)(=O)OC[C@H]1O[C@@H](n2cnc3c(N)ncnc32)[C@H](O)[C@@H]1O)[C@H](OC)C(C)C`, the inhibition result in experiment [1] is “inactive”.
As for `CC(C)(C)c1cc(C(=O)NS(=O)(=O)OC[C@H]2O[C@@H](n3cnc4c(N)ncnc43)[C@H](O)[C@@H]2O)[nH]n1`, in experiment [1], the inhibition entry was “Active”.
The same measure, in the same setting: next, `CC(C)C[C@H](N)C(=O)NS(=O)(=O)OC[C@H]1O[C@@H](n2cnc3c(N)ncnc32)[C@H](O)[C@@H]1N`: “inactive”.
